Measurements from ChEMBL document CHEMBL5260794, “Synthesis and biological evaluation of a new class of benzothiazines as neuroprotective agents” (Eur J Med Chem, 2017).
Active and inactive are the calls of the source. The calls are words filed in the database; no cut-off is given here.

Key:
Rattus norvegicus [1] = organism: Rattus norvegicus; test: Neuroprotective activity against oxygen glucose deprivation/reperfusion-induced Wistar rat cortical brain assessed as concentration required to reduce glutamate release by measuring efficacy window; assay type: functional
Summary of the method: (§1)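 Male Wistar rat cortical slices (400 μm) in oxygenated ACSF, pH 7.4, 1 h at room temperature, then 30 min at 37 °C. OGD for 30 min in glucose-free ACSF with 11 mM sucrose under 95% N₂/5% CO₂. Compound added in the reoxygenation buffer. Glutamate and LDH release measured. Mean ± SEM of at least four experiments, ANOVA with Dunnett test.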

Rattus norvegicus [2] = organism: Rattus norvegicus; test: Neuroprotective activity against oxygen glucose deprivation/reperfusion-induced Wistar rat cortical brain assessed as reduction in LDH release relative to control; assay type: functional; parameters: concentration or dose not given beside the values; summary of the method: as §1
Rattus norvegicus [3] = organism: Rattus norvegicus; test: Neuroprotective activity against oxygen glucose deprivation/reperfusion-induced Wistar rat cortical brain assessed as concentration required to reduce LDH release by measuring efficacy window; assay type: functional; summary of the method: as §1
Rattus norvegicus [4] = organism: Rattus norvegicus; test: Neuroprotective activity against oxygen glucose deprivation/reperfusion-induced Wistar rat cortical brain assessed as reduction in glutamate release relative to control; assay type: functional; parameters: concentration or dose not given beside the values; summary of the method: as §1
Rattus norvegicus [5] = organism: Rattus norvegicus; test: Neuroprotective activity against oxygen glucose deprivation/reperfusion-induced Wistar rat cortical brain assessed as reduction in glutamate release by measuring minimal effective concentration; assay type: functional; summary of the method: as §1
Rattus norvegicus [6] = organism: Rattus norvegicus; test: Neuroprotective activity against oxygen glucose deprivation/reperfusion-induced Wistar rat cortical brain assessed as reduction in LDH release by measuring minimal effective concentration; assay type: functional; summary of the method: as §1
SH-SY5Y [7] = test: Neuroprotective activity against 6-OHDA-induced toxicity in human SH-SY5Y cells assessed as reduction in condensed and fragmented nuclei at 10 uM pretreated for 1 hr followed by 6-OHDA challenge measured after 2 hrs by DAPI staining based assay relative to control; settings: time 3.0 hrs
SH-SY5Y [8] = test: Neuroprotective activity against glutamate-induced toxicity in human SH-SY5Y cells assessed as reduction in cell rounding at 0.01 uM pretreated for 1 hr followed by glutamate challenge measured after 24 hrs by phase-contrast light microscopic analysis; assay type: functional, cell-based; settings: time 25.0 hrs
Summary of the method: (§2)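 SH-SY5Y cells pretreated with compound 1 h, then glutamate 50 mM for 24 h. Morphology examined and photographed by phase-contrast microscopy. Scored on USP 28 grade scale 0-4, with grades based on cell rounding, loss of intracytoplasmic granules, lysis and empty areas between cells. Control wells received medium only.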

SH-SY5Y [9] = test: Neuroprotective activity against 6-OHDA-induced toxicity in human SH-SY5Y cells assessed as increase in cell viability at 0.01 uM pretreated for 1 hr followed by 6-OHDA challenge measured after 2 hrs by MTT assay; assay type: functional, cell-based; settings: time 3.0 hrs
Summary of the method: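 SH-SY5Y cells (RPMI 1640, 10% FBS, 37 °C, 5% CO2, used in exponential growth) seeded 8 x 10⁴ cells/mL, attached 24 h, pre-incubated with compound 1 h, then 6-OHDA 55 μM for 2 h (6-OHDA freshly dissolved in nitrogen-gassed 5 μM ascorbic acid). Controls received medium with 5 μM ascorbic acid. Viability by MTT. Mean ± SEM of 4 independent experiments, each in triplicate or quadruplicate.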

SH-SY5Y [10] = test: Neuroprotective activity against 6-OHDA-induced toxicity in human SH-SY5Y cells assessed as condensed and fragmented nuclei at 0.01 uM pretreated for 1 hr followed by 6-OHDA challenge measured after 2 hrs by DAPI staining based assay relative to control; assay type: functional; settings: time 3 hrs
SH-SY5Y [11] = test: Neuroprotective activity against glutamate-induced toxicity in human SH-SY5Y cells assessed as reduction in grade 2 to 3 toxicity at 0.01 uM pretreated for 1 hr followed by glutamate challenge measured after 24 hrs by phase-contrast light microscopic analysis; assay type: functional, cell-based; settings: time 25.0 hrs; summary of the method: as §2
SH-SY5Y [12] = test: Neuroprotective activity against glutamate-induced toxicity in human SH-SY5Y cells assessed as reduction in cell shrinkage at 0.01 uM pretreated for 1 hr followed by glutamate challenge measured after 24 hrs by phase-contrast light microscopic analysis; assay type: functional, cell-based; settings: time 25.0 hrs; summary of the method: as §2
SH-SY5Y [13] = test: Neuroprotective activity against glutamate-induced toxicity in human SH-SY5Y cells assessed as cell viability at 0.01 uM pretreated for 1 hr followed by glutamate challenge measured after 24 hrs by MTT assay; assay type: functional; settings: time 25 hrs, read-out: Activity
SH-SY5Y [14] = test: Neuroprotective activity against glutamate-induced toxicity in human SH-SY5Y cells assessed as reduction in G0/G1 phase cells at 0.01 uM pretreated for 1 hr followed by glutamate challenge measured after 24 hrs by propidium staining based flow cytometry; assay type: functional, cell-based; settings: time 25.0 hrs
Summary of the method: (§3)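 Cells seeded 2.5 x 10⁵ cells/mL, pretreated with compound 1 h, then glutamate 50 mM for 24 h. Cells fixed in 70% ethanol (30 min, 4 °C), kept at -20 °C for at least 24 h, stained with propidium iodide and run on flow cytometer (563-607 nm band-pass). At least 1x10⁴ cells acquired per sample; sub-G0/G1 peak taken as apoptotic. Mean ± SEM, 4 independent experiments.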

SH-SY5Y [15] = test: Neuroprotective activity against glutamate-induced toxicity in human SH-SY5Y cells assessed as reduction in cell detachment at 0.01 uM pretreated for 1 hr followed by glutamate challenge measured after 24 hrs by phase-contrast light microscopic analysis; assay type: functional, cell-based; settings: time 25.0 hrs; summary of the method: as §2
SH-SY5Y [16] = test: Neuroprotective activity against glutamate-induced toxicity in human SH-SY5Y cells assessed as reduction in sub G0/G1 phase cells at 0.01 uM pretreated for 1 hr followed by glutamate challenge measured after 24 hrs by propidium staining based flow cytometry; assay type: functional, cell-based; settings: time 25.0 hrs; summary of the method: as §3
SH-SY5Y [17] = test: Neuroprotective activity against glutamate-induced toxicity in human SH-SY5Y cells assessed as reduction in condensed and fragmented nuclei at 0.01 uM pretreated for 1 hr followed by glutamate challenge measured after 24 hrs by DAPI staining based assay (reference value: 16.9 +/- 1.5%); assay type: functional, cell-based; settings: time 25.0 hrs
SH-SY5Y [18] = test: Neuroprotective activity against glutamate-induced toxicity in human SH-SY5Y cells assessed as increase in S phase cells at 0.01 uM pretreated for 1 hr followed by glutamate challenge measured after 24 hrs by propidium staining based flow cytometry; assay type: functional, cell-based; settings: time 25.0 hrs; summary of the method: as §3
SH-SY5Y [19] = test: Neuroprotective activity against glutamate-induced toxicity in human SH-SY5Y cells assessed as reduction in ROS production measured after 24 hrs by DCFH-DA staining based assay; assay type: functional, cell-based; settings: dose 0.1-10 µM
Summary of the method: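 Human SH-SY5Y neuroblastoma cells were preloaded with DCFH-DA (5 μM, 30 min) and washed in PBS. They were then pretreated for 1 h with compound (0.1-10 μM; DMSO stock diluted in PBS, final DMSO <0.01%) and challenged with glutamate (50 mM). Fluorescence (ex 485/em 535 nm) was read at 24 h and expressed as % inhibition of glutamate-induced ROS. Data are mean ± SEM of 4 experiments run in triplicate or quadruplicate.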

SH-SY5Y [20] = test: Neuroprotective activity against glutamate-induced toxicity in human SH-SY5Y cells assessed as reduction in ROS production at 0.01 uM by DCFH-DA staining based assay; assay type: functional, cell-based; settings: time 24.0 hrs, TDE = time-dependent effect
Summary of the method: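 Before treatment, SH-SY5Y cells loaded with DCFH-DA (5 μM, 30 min) and washed in PBS. Then 1 h compound pretreatment followed by glutamate 50 mM. Fluorescence read at 1 h or 24 h (ex 485, em 535 nm). Result expressed as % inhibition of glutamate-induced intracellular ROS. Mean ± SEM, 4 independent experiments in triplicate or quadruplicate.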

Compound | Efficacy (Rattus norvegicus [1]) | Activity (Rattus norvegicus [2]) | Efficacy (Rattus norvegicus [3]) | Activity (Rattus norvegicus [4]) | MEC (Rattus norvegicus [5]) | MEC (Rattus norvegicus [6]) | further results
CCCN(CCC)/C(C)=N/C1=Nc2ccc(OC(F)(F)F)cc2CS1 | 0.01 µM | 31% | 0.1 µM | 17.8% | 0.01 µM | 0.1 µM | 
CN/C(C)=N/C1=Nc2ccccc2SC1 | 0.1 µM | 33.2% | 100 µM | 25.5% | 0.1 µM | 100 µM | 
CCN(CC)/C(C)=N/C1=Nc2ccc(OC(F)(F)F)cc2CS1 | inactive | inactive | inactive | inactive | inactive | inactive | 
CCN(CC)/C(C)=N/C1=Nc2ccccc2SC1 | inactive | inactive | inactive | inactive | inactive | inactive | 
CCCNC(=S)NC1=Nc2ccccc2CS1 | 0.001 µM | inactive | inactive | 45.7% | 0.001 µM | inactive | 
C/C(=N\C1=Nc2ccccc2CS1)N(C)C | 0.01 µM | 78.4% | 0.01 µM | 72.7% | 0.01 µM | 0.01 µM | 
NC1=Nc2ccc(OC(F)(F)F)cc2CS1 | 0.001 µM | inactive | inactive | 69.1% | 0.001 µM | inactive | 
C/C(=N\C1=Nc2ccccc2SC1)N(C)C | inactive | inactive | inactive | inactive | inactive | inactive | 
CCCN(CCC)/C(C)=N/C1=Nc2ccccc2SC1 | inactive | 53.5% | 10 µM | inactive | inactive | 10 µM | 
CN/C(C)=N/C1=Nc2ccccc2CS1 | 5 µM | 40.1% | 1 µM | 43.6% | 5 µM | 0.1 µM | Activity (SH-SY5Y [7]): Active
Nc1nc2ccc(OC(F)(F)F)cc2s1 [RILUZOLE] |  |  |  |  |  |  | Activity (SH-SY5Y [8]): Active; Activity (SH-SY5Y [9]): Active; Activity (SH-SY5Y [10]): >20%; Activity (SH-SY5Y [11]): Active; Activity (SH-SY5Y [12]): Active; viability at 0.01 µM (SH-SY5Y [13]): 65%; Activity (SH-SY5Y [14]): Active; Activity (SH-SY5Y [15]): Active; Activity (SH-SY5Y [16]): Active; Activity (SH-SY5Y [17]): Active; Activity (SH-SY5Y [18]): Active; Activity (SH-SY5Y [19]): Dose-Dependent Effect; Activity (SH-SY5Y [20]): Tde
